High-throughput results: PubChem BioAssay, several laboratories
A selection: hits, their analogues and other compounds. The true share with any hit is near 1.8%.
p-CIP stab down = p/CIP-EGFP fusion destabilizers, primary screen, fluorescence, F442A cells; Q05BA5; 16 h; decrease of EGFP signal, % at 10 µM; hit rate 0.01% among 290,000;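 active = EGFP signal decrease of at least 30% at 10 µM or well 3 SD below plate mean, unless failing retest; inactive = the rest, including hits failing retest or dose response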
APOBEC3G inh = APOBEC3G DNA deaminase inhibitors, primary screen, biochemical, fluorescence, single-stranded DNA substrate, uHTS | DNA dC->dU-editing enzyme APOBEC-3G (Homo sapiens), Q9HC16 | recombinant A3G, ssDNA deamination FAM/TAMRA fluorescence | hit rate 0.28% among 330,000 | inhibition, % at 20 µM;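 active = inhibition of at least 40% at 20 µM, with no more than 30% in the related APOBEC3A deaminase screen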;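 note: plate controls were DMSO wells with A3G for no effect and wells lacking A3G enzyme for full effect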
Target sequence (Q9HC16 whole entry, looked up): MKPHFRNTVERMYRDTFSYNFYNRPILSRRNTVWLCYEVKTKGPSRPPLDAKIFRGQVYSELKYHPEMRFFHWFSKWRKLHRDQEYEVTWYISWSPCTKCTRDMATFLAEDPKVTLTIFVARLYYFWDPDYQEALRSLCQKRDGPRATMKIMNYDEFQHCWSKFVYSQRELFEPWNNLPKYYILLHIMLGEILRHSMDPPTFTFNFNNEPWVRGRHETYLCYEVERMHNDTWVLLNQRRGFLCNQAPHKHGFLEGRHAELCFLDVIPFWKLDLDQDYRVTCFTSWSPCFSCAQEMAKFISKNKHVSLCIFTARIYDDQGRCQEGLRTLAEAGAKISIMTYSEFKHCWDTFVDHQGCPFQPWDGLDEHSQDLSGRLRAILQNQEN
PHOSPHO1 inh = PubChem AID 1565. recombinant PHOSPHO1, absorbance phosphatase assay. inhibition, % at 13.3 µM. hit rate 1.1% among 290,000; in the data active = inhibition above about 60%
A3A deaminase = APOBEC3A ssDNA deaminase inhibitors, primary screen, selectivity assay for APOBEC3G inhibitor project, biochemical, FAM/TAMRA oligo cleavage fluorescence | recombinant A3A, FAM/TAMRA ssDNA deamination fluorescence | inhibition, % at 20 µM | hit rate 0.41% among 330,000;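 active = at least 40% inhibition at 20 µM here, with at most 30% in a related deaminase screen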;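 note: plate controls were A3A with DMSO for no effect and wells lacking A3A enzyme for full effect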
Target sequence (P31941 whole entry, looked up): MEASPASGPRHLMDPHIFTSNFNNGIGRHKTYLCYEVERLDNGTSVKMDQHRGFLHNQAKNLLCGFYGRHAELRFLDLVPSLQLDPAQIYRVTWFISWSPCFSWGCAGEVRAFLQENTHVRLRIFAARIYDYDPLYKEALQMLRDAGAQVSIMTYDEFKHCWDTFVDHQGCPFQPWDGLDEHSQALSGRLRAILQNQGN
Tb MetRS inh = T. brucei MetRS inhibitors, primary screen, biochemical, luminescence; hit rate 0.4% among 360,000; purified T. brucei MetRS, ATP depletion, Kinase-Glo luminescence; methionyl-tRNA synthetase (Trypanosoma brucei brucei); inhibition, % at 11.9 µM;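 active = inhibition above a per-plate cutoff of the control wells' mean inhibition plus 3 SD, cut at about 5.5% in these data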;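 note: 0% = DMSO wells median and 100% = median of wells with control inhibitor compound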
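Dosing: 11.9 µM compound single dose, 0.9% DMSO; Assay system: purified T. brucei MetRS enzyme; Measured by: Kinase-Glo luciferase luminescence reporting remaining unconsumed ATP; Schedule: 15 min plus 2 h at 25 °C.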
* hit, by the source's call; . = no result shown.

SMILES | p-CIP stab down | APOBEC3G inh | PHOSPHO1 inh | A3A deaminase | Tb MetRS inh
Cc1ccc(-c2cc(-c3ccc(Cl)cc3)c(C#N)c(N)n2)o1 | 1 | -9 | 72* | -1 | 0
COc1ccc2c(=O)cc(-c3ccccc3F)oc2c1 | -6 | -3 | 20 | -2 | 0
O=C(NCC1CCCO1)c1ccccc1OCc1ccc(Cl)cc1 (stereo not given) | . | -4 | . | 0 | 0
Cc1cc(C)nc(SCc2csc(N)n2)n1 | -8 | -6 | 84* | 0 | -1
O=C(CCC(=O)OCc1ccc(C(=O)Oc2ccc(Cl)cc2)cc1)Nc1ccccc1 | -10 | -2 | 13 | -3 | -1
CCc1nnc(NC(=O)c2c(-c3ccccc3)noc2C)s1 | -9 | -12 | 49 | -3 | -1
Cn1cnc2c(=O)[nH]cc([N+](=O)[O-])c21 | -14 | -5 | 9 | 3 | 0
CCc1cc(=O)oc2cc(C)c(CN3CCCCC3)c(O)c12 | -16 | . | 11 | . | -1
CCN(CC)C(=O)CSC1=C(C#N)C(c2cccs2)C=C(C)N1 (stereo not given) | 3 | -2 | 94* | -3 | -1
O=C(Nc1ccnn1C1CCN(Cc2cc3ccccc3[nH]2)CC1)C1CCOC1 (stereo not given) | 16 | 1 | 8 | 2 | 0
C=CC[n+]1c(-c2ccc(OCC)cc2)csc1NNC(=O)Nc1ccccc1 | -3 | 2 | 61* | -7 | -1
Cc1ccc(S(=O)(=O)N/N=C/c2cc(Br)c(C)o2)cc1 | -9 | -4 | 91* | -2 | 0
NNC(=O)C1COc2cc3ccccc3cc2O1 (stereo not given) | 2 | 0 | 14 | 61* | 0
O=C1NC[C@@H](CCCCN2C[C@H](Cc3ccccc3)N(CCC3CCCCC3)C(=O)C2=O)N(CC2CCCCC2)C1=O | . | . | . | . | -2
O=C(NNC(=S)NC(=O)c1ccccc1[N+](=O)[O-])c1ccccc1[N+](=O)[O-] | 0 | 3 | 85* | -2 | 0
CCCCN1C(=O)C(CC(=O)NC2CCCC2)CC(C(=O)N2CCCCCC2)=C1C (stereo not given) | . | . | . | . | -1
COc1ccc([N+](=O)[O-])cc1NC(=O)COC(C)=O | -2 | -7 | 65* | 5 | 1
COC(=O)C1=C(C(=O)OC)SC(=C2C(=S)C(C)(C)N(C(=O)C(C)C)c3ccccc32)S1 | 8 | 6 | 80* | 5 | -1
Cc1nc2[nH]c(=S)[nH]c(=O)c2nc1C | . | . | . | . | 0
Cc1cc(C(=O)OCC(=O)Nc2c(F)cccc2F)c(C)n1-c1ccccc1 | -8 | -2 | 64* | 5 | 0
COc1ccc(S(=O)(=O)N2CCCC2C(=O)Nc2nnc(-c3cccnc3)s2)cc1 (stereo not given) | 10 | 24 | 16 | 0 | 1
Cc1ccc(S(=O)(=O)N(C)[C@H]2C[C@H]3c4[nH]c5ccccc5c4CCN3C[C@H]2[C@H](C)O)cc1 | . | . | . | . | 2
COc1ccc2c(C=O)c[nH]c2c1 | 3 | 2 | -4 | 0 | 0
Cc1cc(Br)ccc1NC(=O)CN(C)C(=O)c1ccc2ccccc2n1 | . | -8 | . | -4 | 0
CNC(=S)NNC(=O)c1sccc1OCc1cccc(C(F)(F)F)c1 | 2 | -10 | 69* | -4 | 0
SMILES | p-CIP stab down | APOBEC3G inh | PHOSPHO1 inh | A3A deaminase | Tb MetRS inh
Cc1[nH]c2ccc(C(=O)N3CCN(c4ccccc4Cl)CC3)cc2c1C | -7 | 2 | 18 | -3 | 0
O=C1C2C(C(=O)N1/N=C/c1cc([N+](=O)[O-])ccc1O)C1C=CC2C12CC2 (stereo not given) | -13 | -1 | 32 | -7 | -1
CCOC(=O)C1=C(C)N=c2s/c(=C/c3ccco3)c(=O)n2C1c1cccc(OC)c1 (stereo not given) | -16 | 2 | 66* | 14 | .
Cc1cccc(-c2cccc(NC(=O)C3CCCN(Cc4cccnc4)C3)c2)c1 (stereo not given) | 4 | -4 | 61* | -3 | -1
O=C(CCc1nnc2ccc(NCc3ccccc3Cl)nn12)NC1CCCCC1 | -40 | -3 | 32 | -1 | 0
Cc1ccc(N2CCN(C(=S)c3ccc(N(C)C)cc3)CC2)cc1 | -1 | 1 | 66* | -6 | 0
COc1cc(NS(=O)(=O)c2ccc(NC(=O)CSC3=NCCS3)cc2)nc(OC)n1 | -17 | -3 | 76* | 7 | .
Nc1ncc(Br)cc1S(=O)(=O)NC1CCCCC1 | 2 | -2 | 72* | -2 | 0
O=C(CC1C(=O)Nc2ccccc2N1CC(=O)N1CCCC1)Nc1ccc(Br)cc1 (stereo not given) | . | -1 | . | 0 | 19*
CN(Cc1c(C(=O)N/N=C/c2cccs2)nnn1-c1nonc1N)c1ccccc1 | -8 | -1 | 22 | -2 | 1
CCSc1nnc([C@@H]2CCCN2C(=O)OC(C)(C)C)o1 | -6 | 8 | 67* | 38 | -1
CCN(CC)CCNS(=O)(=O)c1ccc(OC)c(Br)c1 | 6 | 18 | 93* | 36 | 0
COc1ccc(OCC(=O)Nc2ccc3c(c2)nc(CCN2CCN(C)CC2)n3C)cc1 | 3 | 5 | 70* | 3 | -1
CC[n+]1c(/C=C/Nc2ccccc2)oc2ccccc21 | -40 | 1 | 101* | 5 | -1
COCCn1c(SCc2nc3sc(C(=O)OC)c(C)c3c(=O)[nH]2)nc2ccccc21 | -11 | -3 | 92* | 2 | 0
C=CCc1c(C)[nH]c(=S)c(C#N)c1C | -1 | 34 | 83* | 2 | 1
CCn1c(SCC(=O)n2c(C)c(C)c3ccccc32)nnc1-c1ccco1 | -3 | -3 | -3 | 1 | -3
CCOC(=O)c1cnc(SCC(=O)c2ccccc2)nc1N | -26 | -4 | 102* | -3 | 0
Cc1cccc(Nc2n[nH]c(=S)s2)c1C | -4 | 39 | 100* | -2 | -1
CSCCC(NC(=O)c1cc(C)oc1C)C(=O)O (stereo not given) | 9 | -4 | 90* | -2 | 0
COc1ccc(N2Cc3cccc(C(=O)N4CCOCC4)c3C2=O)cc1 | 5 | -7 | -3 | -6 | 0
CCCC(=O)N1c2ccccc2C(=C2SC(C(=O)OC)=C(C(=O)OC)S2)C(=S)C1(C)C | 2 | -1 | -21 | 1 | 0
Clc1ccccc1C1=Nn2c(nnc2-c2ccncc2)SC1 | 6 | . | 26 | . | 0
CC1CCN(C(=O)c2ccc3c(c2)OCO3)CC1 | -19 | 3 | 23 | -2 | -1
